The subject of series [1] is Hepatitis C virus. Briefly: Antiviral activity against HCV1B BM4-5 infected in human Huh7.5 cells assessed as decrease in intracellular viral RNA treated for 3 days measured 24 hrs after last dose by luciferase reporter gene-based […]. The class given is functional, organism-based, Hepacivirus hominis. Particulars: genotype 1b BM4-5, Huh-7. In outline: (§1)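 Huh-7.5.1 human hepatoma cells stably carried the BM4-5 FEO (genotype 1B) or SGR-JFH-1 FEO (genotype 2A) replicon, selected with 500 μg/ml G-418. Cells were seeded at 10,000 per well and incubated with compound up to 100 μM (0.3% DMSO final) for 48 to 72 h. Luciferase light units gave dose-response EC50s. Each condition was run in triplicate, with 3 or 4 experimental replicates.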

Series [2] in a line: Cytotoxicity against human Huh7.5 cells administered for 3 days measured 24 hrs after last dose by neutral red dye uptake assay. It is filed as cell-based, Huh-7.
The test system of series [3] is Hepatitis C virus. Briefly: Antiviral activity against HCV2A SGR-JFH-1 infected in human Huh7.5 cells assessed as decrease in intracellular viral RNA treated for 3 days measured 24 hrs after last dose by luciferase reporter gene-based […]. It is filed as functional, organism-based, Hepacivirus hominis. To be noted: genotype 2a SGR-JFH-1, Huh-7. The essentials:
as §1

Series [4] in a line: Selectivity index, ratio of CC50 for human Huh7.5 cells to EC50 for HCV genotype 1B BM4-5 infected in human Huh7.5 cells. Details: species or system Huh-7. In outline:
(§2)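 SI is CC50 divided by EC50, both from the same BM4-5 FEO (1B) or SGR-JFH-1 FEO (2A) replicon Huh-7.5.1 cultures. Cells (10,000 per well) got compound up to 100 μM (0.3% DMSO final) for 48 to 72 h. EC50 came from the luciferase read-out, CC50 from a fluorescent viability/death assay. Each condition was run in triplicate.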

A short description of series [5]: Selectivity index, ratio of CC50 for human Huh7.5 cells to EC50 for HCV genotype 2A SGR-JFH-1 infected in human Huh7.5 cells. More on the design: species or system Huh-7. In outline:
as §2

The text below walks through data of ChEMBL document CHEMBL1649435, “The octadecyloxyethyl ester of (S)-9-[3-hydroxy-2-(phosphonomethoxy) propyl]adenine is a potent and selective inhibitor of hepatitis C virus replication in genotype 1A, 1B, and 2A replicons” (Antimicrob Agents Chemother, 2009).

A value given as a limit tells only on which side of the number the result lay.

The EC50 is the concentration that produces a half-maximal response. What is called CC50 is the concentration that lowers cell viability or growth by half. Read a high CC50 as better tolerance by the cells. As to `Nc1ncnc2c1ncn2C[C@@H](CO)OCP(=O)(O)O`, the EC50 with Hepatitis C virus [1] and in the series on Hepatitis C virus [3] was greater than 100 µM each time. Also, the 50% cytotoxic concentration (CC50) at 72 h in series [2] was greater than 100 µM.

For the compound `CCCCCCCCCCCCCCCCOCCCOP(=O)(O)CO[C@@H](CO)Cn1cnc2c(N)ncnc21`, the concentration for a half-maximal effect (EC50) stood at 6.71 µM with Hepatitis C virus [1] and 41 µM with Hepatitis C virus [3]. The compound further gave a CC50 at 72 h in series [2] greater than 100 µM. For the same compound, the “Selectivity Index” value in series [4] was greater than 15; in series [5], greater than 2.

Turning to `Nc1ncnc2c1ncn2C[C@H](CO)OCP(=O)(O)O`, the EC50 with Hepatitis C virus [1] and in the series on Hepatitis C virus [3] was greater than 100 µM each time. The CC50 at 72 h in series [2] was greater than 100 µM.

As to `CCCCCCCCCCCCCCCCCCOCCOP(=O)(O)CO[C@H](CO)Cn1cnc2c(N)ncnc21`, the half-maximal effective concentration (EC50) was 1.31 µM with Hepatitis C virus [1] and 0.69 µM with Hepatitis C virus [3]. For the same compound, half-maximal cytotoxicity in series [2] (CC50 at 72 h) was put at 35.6 µM. For the same compound, the “Selectivity Index” value stood at 27 in series [4] and 52 in series [5].

Regarding `CCCCCCCCCCCCCCCCCCOCCOP(=O)(O)CO[C@@H](CO)Cn1cnc2c(N)ncnc21`, the EC50 in the series on Hepatitis C virus [1] was found to be 7 µM; in the series on Hepatitis C virus [3], 26.7 µM. In series [2], the CC50 at 72 h is greater than 100 µM. The “Selectivity Index” value in series [4] is given as greater than 14; in series [5], greater than 4.

For the compound `CCCCCCCCCCCCCCCCOCCCOP(=O)(O)CO[C@H](CO)Cn1cnc2c(N)ncnc21`, the concentration giving a half-maximal response (EC50) in the series with Hepatitis C virus [1] came to 2.02 µM; in the series with Hepatitis C virus [3], 6.5 µM. In series [2], the CC50 at 72 h was determined as 85.3 µM. Further, the “Selectivity Index” value turned out to be 42 in series [4] and 13 in series [5].
